Data set [1] concerns Staphylococcus aureus. Put plainly: Ratio of MIC for Staphylococcus aureus ATCC 29213 grown in CAMHB medium in presence of 95% mouse serum to MIC for Staphylococcus aureus ATCC 29213 in presence of 95% mouse serum ultrafiltrate. Type of data set: functional. The essentials: (§1)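 The fold increase is the mean arithmetic broth microdilution MIC in 95% serum (plus 5% CAMHB) divided by the mean MIC in 95% serum ultrafiltrate (plus 5% CAMHB). The ultrafiltrate was prepared with a 50 kDa cutoff that excludes albumin. Replicates were 8 per condition, or 4 to 8 for mouse. The same data give % bound = (1 − MIC ultrafiltrate/MIC serum) × 100.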

In data set [2] the test system is Staphylococcus aureus. Put plainly: Ratio of MIC for Staphylococcus aureus ATCC 29213 grown in CAMHB medium in presence of 95% rat serum to MIC for Staphylococcus aureus ATCC 29213 in presence of 95% rat serum ultrafiltrate. Type of data set: functional. The essentials: as §1
Data set [3] has as its system Staphylococcus aureus. Briefly: Ratio of MIC for Staphylococcus aureus ATCC 29213 grown in CAMHB medium in presence of 95% dog serum to MIC for Staphylococcus aureus ATCC 29213 in presence of 95% dog serum ultrafiltrate. The class given is functional. The essentials:
as §1

Data set [4] deals with Serum. Briefly: Protein binding in mouse serum by broth microdilution method. The class given is ADME, cell-free. The essentials: (§2)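 Pooled serum (dog: beagle) and its ultrafiltrate (50 kDa cutoff, excludes albumin) were used. Broth microdilution MICs against S. aureus ATCC 29213 were read with arithmetic drug dilutions, made in CAMHB with 0.002% polysorbate-80, in 95% serum or 95% ultrafiltrate plus 5% CAMHB. % bound = (1 − mean MIC ultrafiltrate/mean MIC serum) × 100. Human, rat and dog used 8 replicates; mouse used 4–8.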
For orientation: Broth dilution looks for growth in wells or tubes with falling amounts of substance.

Data set [5] is described as follows: Protein binding in human serum by broth microdilution method. Conditions: read-out: PB (converted). The class given is ADME, cell-free. Put shortly: as §2
A short description of data set [6]: Protein binding in rat serum by broth microdilution method. Type of data set: ADME, cell-free. As to conditions: read-out: PB (converted). The essentials:
as §2

The nature of data set [7]: Protein binding in dog serum by broth microdilution method. As to conditions: read-out: PB (converted). The class given is ADME, cell-free, Canis lupus familiaris. Put shortly:
as §2

The test system of data set [8] is Staphylococcus aureus. Put plainly: Antibacterial activity against Staphylococcus aureus ATCC 29213 grown in CAMHB medium by broth microdilution method in presence of 95% dog serum ultrafiltrate. Type of data set: functional. The essentials:
(§3)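 Broth microdilution MIC run in a matrix of 95% pooled serum, or 95% serum ultrafiltrate (50 kDa cutoff filter, albumin excluded), plus 5% CAMHB. Drug dilution steps were arithmetic and prepared in CAMHB. Means came from 8 replicates per condition (mouse 4 to 8). Dog serum came from beagles.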

Data set [9] concerns Staphylococcus aureus. Put plainly: Antibacterial activity against Staphylococcus aureus ATCC 29213 grown in CAMHB medium by broth microdilution method in presence of 95% dog serum. Type of data set: functional. Put shortly:
as §3

Data set [10] concerns Staphylococcus aureus. Put plainly: Ratio of MIC for Staphylococcus aureus ATCC 29213 grown in CAMHB medium in presence of 95% human serum to MIC for Staphylococcus aureus ATCC 29213 in presence of 95% human serum ultrafiltrate. Type of data set: functional. Put shortly: as §1
Data set [11] relates to Staphylococcus aureus. Briefly: Antibacterial activity against Staphylococcus aureus ATCC 29213 grown in CAMHB medium by broth microdilution method in presence of 95% mouse serum ultrafiltrate. Type of data set: functional. Put shortly: as §3
The test system of data set [12] is Staphylococcus aureus. Put plainly: Antibacterial activity against Staphylococcus aureus ATCC 29213 grown in CAMHB medium by broth microdilution method in presence of 95% mouse serum. The class given is functional. The essentials: as §3
In data set [13] the test system is Staphylococcus aureus. Briefly: Antibacterial activity against Staphylococcus aureus ATCC 29213 grown in CAMHB medium by broth microdilution method in presence of 95% rat serum ultrafiltrate. Type of data set: functional. Put shortly: as §3
The test system of data set [14] is Staphylococcus aureus. Briefly: Antibacterial activity against Staphylococcus aureus ATCC 29213 grown in CAMHB medium by broth microdilution method in presence of 95% rat serum. Type of data set: functional. The essentials: as §3
Data set [15] concerns Staphylococcus aureus. Put plainly: Antibacterial activity against Staphylococcus aureus ATCC 29213 grown in CAMHB medium by broth microdilution method. The class given is functional. Put shortly: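 MIC determined by broth microdilution under CLSI M7-A8 conditions in cation-adjusted Mueller-Hinton broth, using arithmetic drug dilution steps.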
Data set [16] concerns Staphylococcus aureus. Briefly: Antibacterial activity against Staphylococcus aureus ATCC 29213 grown in CAMHB medium by broth microdilution method in presence of 95% human serum ultrafiltrate. The class given is functional. The essentials:
as §3

The test system of data set [17] is Staphylococcus aureus. Put plainly: Antibacterial activity against Staphylococcus aureus ATCC 29213 grown in CAMHB medium by broth microdilution method in presence of 95% human serum. Type of data set: functional. The essentials: as §3
Data set [18] relates to Staphylococcus aureus. Briefly: Antibacterial activity against Staphylococcus aureus ATCC 29213 grown in CAMHB medium by broth microdilution method in presence of 0.002% polysorbate 80 and 95% rat serum. The class given is functional. The essentials:
(§4)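 Broth microdilution with arithmetic drug dilutions prepared in CAMHB containing 0.002% polysorbate-80. Test medium was 95% pooled serum or 95% serum ultrafiltrate plus 5% CAMHB. Ultrafiltrate was made on 50 kDa cutoff ultrafilters, which exclude albumin. Means came from 8 replicates for human, rat and dog, and from 4 to 8 replicates for mouse.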

The nature of data set [19]: Plasma protein binding in human by broth microdilution method. The class given is ADME, cell-free. Conditions: read-out: PPB (converted).
Data set [20] is described as follows: Plasma protein binding in rat. Type of data set: ADME, cell-free. Conditions: read-out: PPB.
The nature of data set [21]: Plasma protein binding in human at 1 to 91 ug/ml by DCC adsorption method. Type of data set: ADME, cell-free. Conditions: read-out: PB (converted).
Data set [22] has as its target Albumin (Homo sapiens, UniProt P02768). Briefly: Binding affinity to human serum albumin at 0.2 ug/ml. Type of data set: ADME.
The subject of data set [23] is Staphylococcus aureus. Put plainly: Antibacterial activity against Staphylococcus aureus ATCC 29213 grown in CAMHB medium by broth microdilution method in presence of 0.002% polysorbate 80 and 95% dog serum ultrafiltrate. The class given is functional. Put shortly:
as §4

Data set [24] has as its system Staphylococcus aureus. Briefly: Antibacterial activity against Staphylococcus aureus ATCC 29213 grown in CAMHB medium by broth microdilution method in presence of 0.002% polysorbate 80 and 95% dog serum. Type of data set: functional. Put shortly:
as §4

The subject of data set [25] is Staphylococcus aureus. Briefly: Antibacterial activity against Staphylococcus aureus ATCC 29213 grown in CAMHB medium by broth microdilution method in presence of 0.002% polysorbate 80 and 95% mouse serum ultrafiltrate. The class given is functional. The essentials: as §4
Data set [26] deals with Staphylococcus aureus. Briefly: Antibacterial activity against Staphylococcus aureus ATCC 29213 grown in CAMHB medium by broth microdilution method in presence of 0.002% polysorbate 80 and 95% mouse serum. The class given is functional. The essentials:
as §4

The test system of data set [27] is Staphylococcus aureus. Briefly: Antibacterial activity against Staphylococcus aureus ATCC 29213 grown in CAMHB medium by broth microdilution method in presence of 0.002% polysorbate 80 and 95% rat serum ultrafiltrate. Type of data set: functional. Put shortly: as §4
Data set [28] relates to Staphylococcus aureus. Put plainly: Antibacterial activity against Staphylococcus aureus ATCC 29213 grown in CAMHB medium by broth microdilution method in presence of 0.002% polysorbate 80. The class given is functional. Put shortly:
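Broth microdilution per CLSI M7-A8 in cation-adjusted Mueller-Hinton broth with 0.002% polysorbate-80. Arithmetic dilution steps of 0.5 μg/ml from 3 to 1 μg/ml, 0.1 μg/ml from 1 to 0.3, 0.05 μg/ml from 0.3 to 0.1, and 0.01 μg/ml from 0.1 to 0.04 μg/ml. Mean of 8 replicates.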

In data set [29] the test system is Staphylococcus aureus. Put plainly: Antibacterial activity against Staphylococcus aureus ATCC 29213 grown in CAMHB medium by broth microdilution method in presence of 0.002% polysorbate 80 and 95% human serum ultrafiltrate. The class given is functional. Put shortly: as §4
Data set [30] deals with Staphylococcus aureus. Put plainly: Antibacterial activity against Staphylococcus aureus ATCC 29213 grown in CAMHB medium by broth microdilution method in presence of 0.002% polysorbate 80 and 95% human serum. Type of data set: functional. Put shortly:
as §4

≈ marks a conversion by molar mass, not a printed value.

Sequence of Albumin (P02768 whole entry): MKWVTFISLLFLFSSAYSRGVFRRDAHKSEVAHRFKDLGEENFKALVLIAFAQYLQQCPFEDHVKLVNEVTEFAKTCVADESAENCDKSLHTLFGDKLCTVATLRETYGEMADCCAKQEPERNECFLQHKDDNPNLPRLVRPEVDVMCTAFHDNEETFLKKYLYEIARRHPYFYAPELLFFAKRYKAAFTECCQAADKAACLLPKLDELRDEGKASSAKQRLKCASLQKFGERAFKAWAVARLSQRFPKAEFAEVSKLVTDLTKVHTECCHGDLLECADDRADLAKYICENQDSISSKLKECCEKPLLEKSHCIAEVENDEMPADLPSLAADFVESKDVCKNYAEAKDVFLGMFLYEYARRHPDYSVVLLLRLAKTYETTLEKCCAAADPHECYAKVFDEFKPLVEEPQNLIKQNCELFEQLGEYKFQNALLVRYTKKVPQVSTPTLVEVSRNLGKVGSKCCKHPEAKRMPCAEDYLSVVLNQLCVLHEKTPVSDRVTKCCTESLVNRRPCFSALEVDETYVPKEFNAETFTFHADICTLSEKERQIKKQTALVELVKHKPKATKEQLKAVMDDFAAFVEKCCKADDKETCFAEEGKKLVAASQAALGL

One may read the MIC as the least concentration at which growth counts as inhibited. In the case of `CO/N=C(\C(=O)N[C@@H]1C(=O)N2C(C(=O)O)=C(CSc3nc(=O)c(O)nn3C)CS[C@H]12)c1csc(N)n1` [CEFTRIAXONE], the Ratio came out at 1.6 in data set [1], 1.5 in data set [2], 1.3 in [3] and 13.5 in [10]. In data set [4], this compound gave a Protein binding of 37.5%. For the same compound, the results for the fraction unbound in data set [5], in [6] and in data set [7] were 0.074, 0.66 and 0.791, respectively. Also, the MIC was determined as 1.09 µg/mL in [8]; 1.38 µg/mL in data set [9]; 3.75 µg/mL in [11]; 6 µg/mL in data set [12]; 3.88 µg/mL in data set [13]; 5.88 µg/mL in [14]. In addition, the MIC came out at 3.5 µg/mL (≈ 6.31 µM) in data set [15], 2.88 µg/mL in data set [16] and 38.8 µg/mL in [17].
Take `CN[C@H](CC(C)C)C(=O)N[C@H]1C(=O)N[C@@H](CC(N)=O)C(=O)N[C@H]2C(=O)N[C@H]3C(=O)N[C@H](C(=O)N[C@H](C(=O)O)c4cc(O)cc(O)c4-c4cc3ccc4O)[C@H](O[C@H]3C[C@](C)(N)[C@@H](O)[C@H](C)O3)c3ccc(c(Cl)c3)Oc3cc2cc(c3O[C@@H]2O[C@H](CO)[C@@H](O)[C@H](O)[C@H]2O[C@H]2C[C@](C)(NCc3ccc(-c4ccc(Cl)cc4)cc3)[C@@H](O)[C@H](C)O2)Oc2ccc(cc2Cl)[C@H]1O` [ORITAVANCIN]: the MIC stood at 0.313 µg/mL in data set [18]; 0.061 µg/mL in data set [23]; 0.475 µg/mL in data set [24]; 0.079 µg/mL in data set [25]; 0.538 µg/mL in data set [26]; 0.055 µg/mL in data set [27]. Also, the MIC in data set [28] worked out at 0.08 µg/mL; in [29] it was 0.14 µg/mL; in data set [30], 0.775 µg/mL. The Ratio in data set [1] worked out at 6.8; in [2], 5.7; in data set [3] it was 7.8; in data set [10], 5.5. The fraction unbound in [19] is 0.125; in [20], < 0.2; in data set [21], 0.143. Besides, the fraction unbound at 0.2 ug/ml in data set [22] worked out at 0.21.

These data come from ChEMBL document CHEMBL1629700, “Assessment of oritavancin serum protein binding across species” (Antimicrob Agents Chemother, 2010).
